Measurements taken from ChEMBL document CHEMBL3739340, “Synthesis and Evaluation of Novel Erlotinib-NSAID Conjugates as More Comprehensive Anticancer Agents” (ACS Med Chem Lett, 2015).

Columns and labels:
A-431 = test: Antiproliferative activity against human A431 cells after 72 hrs by CCK-8 assay; type: functional, cell-based
[1] = Antiproliferative activity against human HCC827 cells after 72 hrs by CCK-8 assay; type: functional, cell-based; settings: HCC827, 72 h
[2] = target: T1, Prostaglandin G/H synthase 1 (Ovis aries, UniProt P05979); test: Inhibition of Ovine COX-1 preincubated for 15 mins by fluorescence analysis
T1 sequence (P05979 whole entry): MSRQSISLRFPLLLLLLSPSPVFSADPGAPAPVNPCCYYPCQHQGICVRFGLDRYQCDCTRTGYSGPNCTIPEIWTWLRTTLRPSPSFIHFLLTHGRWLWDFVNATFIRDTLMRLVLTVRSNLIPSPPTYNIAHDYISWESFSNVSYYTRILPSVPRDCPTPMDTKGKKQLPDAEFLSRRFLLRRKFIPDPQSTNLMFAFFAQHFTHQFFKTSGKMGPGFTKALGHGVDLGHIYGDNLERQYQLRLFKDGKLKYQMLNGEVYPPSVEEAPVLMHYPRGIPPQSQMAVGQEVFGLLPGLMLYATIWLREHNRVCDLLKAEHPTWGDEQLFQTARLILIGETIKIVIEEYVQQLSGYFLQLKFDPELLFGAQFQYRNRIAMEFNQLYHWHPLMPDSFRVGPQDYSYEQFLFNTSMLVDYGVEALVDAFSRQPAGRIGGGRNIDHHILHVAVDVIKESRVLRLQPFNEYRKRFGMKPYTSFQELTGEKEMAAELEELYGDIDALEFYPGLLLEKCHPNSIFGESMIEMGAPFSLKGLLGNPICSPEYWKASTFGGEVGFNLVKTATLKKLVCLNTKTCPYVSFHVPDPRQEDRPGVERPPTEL

[3] = target: Epidermal growth factor receptor (Homo sapiens, UniProt P00533); test: Inhibition of EGFR (unknown origin) using tyrosine 4 as substrate by fluorescence analysis
Sequence of Epidermal growth factor receptor (P00533 whole entry): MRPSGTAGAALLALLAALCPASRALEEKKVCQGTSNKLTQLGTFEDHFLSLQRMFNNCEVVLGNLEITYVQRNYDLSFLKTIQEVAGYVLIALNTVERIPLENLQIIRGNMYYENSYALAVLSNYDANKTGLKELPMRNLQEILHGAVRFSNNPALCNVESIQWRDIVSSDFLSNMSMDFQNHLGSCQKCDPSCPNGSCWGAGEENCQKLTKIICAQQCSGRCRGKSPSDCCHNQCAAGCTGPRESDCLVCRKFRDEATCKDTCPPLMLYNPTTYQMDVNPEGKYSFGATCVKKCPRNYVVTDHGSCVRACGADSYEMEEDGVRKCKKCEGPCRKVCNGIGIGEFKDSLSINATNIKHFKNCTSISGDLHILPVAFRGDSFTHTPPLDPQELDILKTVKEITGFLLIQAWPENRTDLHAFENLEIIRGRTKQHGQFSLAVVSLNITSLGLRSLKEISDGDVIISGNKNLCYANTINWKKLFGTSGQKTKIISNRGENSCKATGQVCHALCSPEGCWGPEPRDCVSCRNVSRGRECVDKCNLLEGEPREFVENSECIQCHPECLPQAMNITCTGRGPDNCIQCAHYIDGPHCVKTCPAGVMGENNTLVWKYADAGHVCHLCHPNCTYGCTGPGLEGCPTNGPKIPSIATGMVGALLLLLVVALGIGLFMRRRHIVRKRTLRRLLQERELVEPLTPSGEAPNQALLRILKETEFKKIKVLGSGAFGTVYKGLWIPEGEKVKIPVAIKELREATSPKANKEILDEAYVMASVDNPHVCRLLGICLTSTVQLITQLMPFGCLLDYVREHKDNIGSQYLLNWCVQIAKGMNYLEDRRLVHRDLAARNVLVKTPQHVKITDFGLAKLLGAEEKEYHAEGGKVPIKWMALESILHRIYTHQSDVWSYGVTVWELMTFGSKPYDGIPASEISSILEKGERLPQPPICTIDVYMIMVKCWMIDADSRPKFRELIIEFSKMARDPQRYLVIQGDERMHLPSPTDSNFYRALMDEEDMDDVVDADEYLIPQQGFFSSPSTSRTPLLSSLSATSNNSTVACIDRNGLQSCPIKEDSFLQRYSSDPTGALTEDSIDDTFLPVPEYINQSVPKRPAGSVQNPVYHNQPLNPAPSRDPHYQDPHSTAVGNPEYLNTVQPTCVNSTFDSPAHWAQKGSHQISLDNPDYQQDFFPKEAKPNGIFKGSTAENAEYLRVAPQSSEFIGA

[4] = Drug level in human HCC827 cells treated with 2-(4-(3-ethynylphenylamino)-6-(2-methoxyethoxy)quinazolin-7-yloxy)ethyl 2-(6-methoxynaphthalen-2-yl)propanoate by LC-MS/MS analysis; type: ADME, cell-based
Procedure, shortened: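 Conjugate added to culture medium (containing active serum) and incubated with HCC827 tumor cells for up to 24 h. Samples taken over time to follow hydrolysis of the conjugate and release of the parent molecules.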

[5] = Homo sapiens, A-431, 72 h, read-out: IC50

Row | SMILES | IC50 (A-431; [5]) | IC50 [1] | IC50 [2] | IC50 [3] | Drug metabolism [4] | IC50 (A-431; a-431)
1 | C#Cc1cccc(Nc2ncnc3cc(OCCOC)c(OCCOC(=O)C(C)c4cccc(C(=O)c5ccccc5)c4)cc23)c1 (stereo not drawn) | 1.7 µM | 0.3 µM |  |  |  | 
2 | C#Cc1cccc(Nc2ncnc3cc(OCCOC)c(OCCOC(=O)CC4=C(C)/C(=C\c5ccc([S+](C)[O-])cc5)c5ccc(F)cc54)cc23)c1 (stereo not drawn) | 4.8 µM | 0.4 µM |  |  |  | 
3 | C#Cc1cccc(Nc2ncnc3cc(OCCOC(=O)Cc4c(C)n(C(=O)c5ccc(Cl)cc5)c5ccc(OC)cc45)c(OCCOC(=O)Cc4c(C)n(C(=O)c5ccc(Cl)cc5)c5ccc(OC)cc45)cc23)c1 | > 10 µM | 1.6 µM | 31.4 µM | 0.033 µM |  | 
4 | C#Cc1cccc(Nc2ncnc3cc(OCCOC)c(OCCOC)cc23)c1 [ERLOTINIB] |  |  | > 10 µM |  |  | 
5 | C#Cc1cccc(Nc2ncnc3cc(OCCOC)c(OCCOC(=O)C(C)c4ccc(CC(C)C)cc4)cc23)c1 (stereo not drawn) | > 10 µM | > 10 µM |  |  |  | 
6 | CC(=O)Oc1ccccc1C(=O)O [ASPIRIN] |  |  |  | > 10 µM |  | 
7 | CC1=C(CC(=O)O)c2cc(F)ccc2/C1=C\c1ccc([S+](C)[O-])cc1 (stereo not drawn) |  |  | 16 µM | > 10 µM |  | 
8 | C#Cc1cccc(Nc2ncnc3cc(OCCO)c(OCCOC)cc23)c1 | 1.27 µM | 0.014 µM | > 10 µM | 0.001 µM | metabolite_detected | 
9 | C#Cc1cccc(Nc2ncnc3cc(OCCOC(=O)c4ccc(C(=O)Nc5ccc6c(c5)C(C)(C)CCC6(C)C)cc4)c(OCCOC)cc23)c1 | > 10 µM | 0.2 µM | > 10 µM | 0.032 µM |  | 
10 | CC(C(=O)O)c1cccc(C(=O)c2ccccc2)c1 (stereo not drawn) [KETOPROFEN] |  |  | 0.067 µM | > 10 µM |  | 
11 | C#Cc1cccc(Nc2ncnc3cc(OCCOC)c(OCCOC(=O)Cc4c(C)n(C(=O)c5ccc(Cl)cc5)c5ccc(OC)cc45)cc23)c1 | > 10 µM | 1.2 µM |  |  |  | 
12 | C#Cc1cccc(Nc2ncnc3cc(OCCOC(=O)CC4=C(C)/C(=C/c5ccc([S+](C)[O-])cc5)c5ccc(F)cc54)c(OCCOC(=O)CC4=C(C)/C(=C/c5ccc([S+](C)[O-])cc5)c5ccc(F)cc54)cc23)c1 (stereo not drawn) | > 10 µM | 3.5 µM | > 10 µM | 0.027 µM |  | 
13 | CC(C)Cc1ccc(C(C)C(=O)O)cc1 (stereo not drawn) [IBUPROFEN] |  |  |  | > 10 µM |  | 
14 | C#Cc1cccc(Nc2ncnc3cc(OCCOC(=O)C(C)c4ccc(CC(C)C)cc4)c(OCCOC(=O)C(C)c4ccc(CC(C)C)cc4)cc23)c1 (stereo not drawn) |  | 16.5 µM | > 10 µM | > 10 µM |  | Not Active
15 | C#Cc1cccc(Nc2ncnc3cc(OCCOC)c(OCCOC(=O)c4ccccc4OC(C)=O)cc23)c1 | > 10 µM | 0.1 µM |  |  |  | 
16 | C#Cc1cccc(Nc2ncnc3cc(OCCOC(=O)C(C)c4ccc5cc(OC)ccc5c4)c(OCCOC(=O)C(C)c4ccc5cc(OC)ccc5c4)cc23)c1 (stereo not drawn) |  | 2.3 µM | > 10 µM | 0.39 µM |  | Not Active
17 | COc1ccc2cc(C(C)C(=O)O)ccc2c1 (racemic) |  |  |  | > 10 µM | metabolite_detected | 
18 | COc1ccc2c(c1)c(CC(=O)O)c(C)n2C(=O)c1ccc(Cl)cc1 [INDOMETHACIN] |  |  |  | > 10 µM |  | 
19 | C#Cc1cccc(Nc2ncnc3cc(OCCOC(=O)c4ccccc4OC(C)=O)c(OCCOC(=O)c4ccccc4OC(C)=O)cc23)c1 | > 10 µM | 0.9 µM | 39.6 µM | 0.034 µM |  | 
20 | C#Cc1cccc(Nc2ncnc3cc(OCCOC(=O)c4ccccc4OC(C)=O)c(OCCOC)cc23)c1 | 1.8 µM | 0.1 µM | > 10 µM | 0.005 µM |  | 
21 | C#Cc1cccc(Nc2ncnc3cc(OCCOC(=O)C(C)c4cccc(C(=O)c5ccccc5)c4)c(OCCOC(=O)C(C)c4cccc(C(=O)c5ccccc5)c4)cc23)c1 (stereo not drawn) | > 10 µM | 2.1 µM |  |  |  | 
22 | C#Cc1cccc(Nc2ncnc3cc(OCCOC(=O)C(C)c4ccc(CC(C)C)cc4)c(OCCOC)cc23)c1 (stereo not drawn) | 2.2 µM | 0.4 µM | 44.7 µM | 0.009 µM |  | 
23 | C#Cc1cccc(Nc2ncnc3cc(OCCOC(=O)CC4=C(C)/C(=C\c5ccc([S+](C)[O-])cc5)c5ccc(F)cc54)c(OCCOC)cc23)c1 (stereo not drawn) | 5.4 µM | 0.3 µM | > 10 µM | 0.031 µM |  | 
24 | C#Cc1cccc(Nc2ncnc3cc(OCCOC)c(OCCOC(=O)C(C)c4ccc5cc(OC)ccc5c4)cc23)c1 (stereo not drawn) | 5 µM | 0.5 µM |  |  |  | 
25 | C#Cc1cccc(Nc2ncnc3cc(OCCOC(=O)Cc4c(C)n(C(=O)c5ccc(Cl)cc5)c5ccc(OC)cc45)c(OCCOC)cc23)c1 | > 10 µM | 0.9 µM | 11.3 µM | 0.027 µM |  | 
26 | C#Cc1cccc(Nc2ncnc3cc(OCCOC(=O)c4ccc(C(=O)Nc5ccc6c(c5)C(C)(C)CCC6(C)C)cc4)c(OCCOC(=O)c4ccc(C(=O)Nc5ccc6c(c5)C(C)(C)CCC6(C)C)cc4)cc23)c1 |  | > 10 µM | > 10 µM | 0.88 µM |  | Not Active
